Where two headings read alike, the source gives them in different places.
Assays:
Format in all cases: cell-based
[1] = target: T1, CatSper (Homo sapiens, UniProt Q7RTX7+Q86XQ3+Q8NEC5+Q96P56); experiment: Human sperm calcium influx assay, activation; settings: for Emax: read-out: Emax, %, Steroid Alone; for Emax, %, Steroid Alone: percent of response to saturating PROG (3 µM); for fold less potent than PROG (calcium influx): relative to PROG; for fold lower activity than the corresponding pregnanolones (10–11): hydroxylation of the 21 position
Outline: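 Semen from healthy donors was liquefied at 37 °C, washed twice in low pH/low K+ buffer (pH 6.7, 0.2 mM CaCl2), then loaded with 10 µM Fluo-4-AM plus 1 mM probenecid, 30 min, room temperature, dark. On FLIPR, buffer was added first, then openers 2 min later. Fluorescence was read for 7 min at 2-s intervals. EC50 came from 8-point, 3-fold dilutions in duplicate, peak height, four-parameter fit. Emax is relative to 3 µM progesterone. Activators were retested with 30 µM mibefradil.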

[2] = target: T1, CatSper; settings: for IC50: human sperm, mean ±SD
[3] = test system: human sperm; experiment: Computer-assisted sperm analysis
Outline: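 Donor semen was liquefied ≥40 min at 37 °C, then swim-up in HAM's F10 for 1 h at 37 °C, 5% CO2. Cells were adjusted to 10x10^6/mL and capacitated in HAM's F10 with 5% BSA and 15 mM NaHCO3 at 37 °C, 5% CO2, with test compound or DMSO. HAM was induced with 100 nM progesterone or 100 nM PGE1. CASA at 37 °C used ≥10 fields, ≥200 cells. Motility classes came from VAP/VSL/VCL-derived LIN and STR, normalized to vehicle controls, ≥3 experiments.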

[4] = pEC50, calcium influx, Steroid Alone, human sperm, mean ±SD

SMILES | EC50 [1, 4] [nM] | Emax [1] [%] | pEC50, calcium influx, Steroid Alone ([1]; human sperm, mean ±SD) | Emax, %, Steroid Alone [1] [%] | also measured
CC#C[C@]1(O)CC[C@H]2[C@@H]3CCC4=CC(=O)CCC4=C3[C@@H](c3ccc(N(C)C)cc3)C[C@@]21C [compound 33, mifepristone (RU-486)] | 4680 | 109 |  |  | 
CC(=O)[C@@]1(O)CC[C@H]2[C@@H]3CCC4=CC(=O)CCC4=C3[C@@H](c3ccc(N(C)C)cc3)C[C@@]21C [compound 32, ulipristal] | 3550 | 106 |  |  | 
CC(=O)[C@@]1(O)CC[C@H]2[C@@H]3C[C@H](C)C4=CC(=O)CC[C@]4(C)[C@H]3CC[C@@]21C [compound 30, 17α-hydroxy-6α-methylprogesterone] |  |  | 6.33 ± 0.10 | 96 | fold reduction of activity relative to 17α-hydroxyprogesterone ([1]; addition of a 6α-methyl group): 47 fold
C[C@@H]1CC2=CC(=O)CC[C@@H]2[C@H]2CC[C@]3(C)[C@@H](O)CC[C@H]3[C@@H]21 [compound 39, 7α-methyl-19-nortestosterone] |  |  | 6.25 ± 0.37 | 86 | 
CCCCC[C@H](O)/C=C/[C@H]1[C@H](O)CC(=O)[C@@H]1CCCCCCC(=O)O [compound 2, prostaglandin E1] | 3.98 | 101 |  |  | 
CC(=O)[C@H]1[C@H](O)C[C@H]2[C@@H]3CCC4=CC(=O)CC[C@]4(C)[C@H]3CC[C@@]21C [compound 28, 16α-hydroxyprogesterone] |  |  | 6.77 ± 0.18 | 106 | fold less potent than PROG (calcium influx) [1]: 46 fold
C[C@]12CC[C@@H](O)C[C@@H]1CC[C@@H]1[C@@H]2CC[C@]2(C)[C@@H](C(=O)CO)CC[C@@H]12 [compound 27, 3α,5α-THDOC] |  |  | 6.05 ± 0.21 | 96 | fold lower activity than the corresponding pregnanolones (10–11) [1]: threefold; fold less potent than PROG (calcium influx) [1]: ≥ 240 fold
CC(=O)[C@H]1CC[C@H]2[C@@H]3CC[C@@H]4C[C@@H](O)CC[C@]4(C)[C@H]3CC[C@]12C [compound 13, 3β,5β-pregnanolone] |  |  | 6.89 ± 0.20 | 92 | 
C[C@]12CC[C@@H]3c4ccc(O)cc4CC[C@H]3[C@@H]1CC[C@@H]2O [compound 37, 17β-estradiol] | 295 | 94 |  |  | 
CC(=O)[C@H]1CC[C@H]2[C@@H]3CC[C@H]4C[C@@H](O)CC[C@]4(C)[C@H]3CC[C@]12C [compound 12, 3β,5α-pregnanolone] |  |  | 7.16 ± 0.11 | 99 | 
CC(=O)[C@H]1CC[C@H]2[C@@H]3C[C@H]4O[C@]45CC(=O)CC[C@]5(C)[C@H]3CC[C@]12C [compound 17, 5β,6β-epoxypregnan-3,20-dione] | 417 | 84 |  |  | 
CC(=O)C1(O)CCC2C3CCC4=CC(=O)CCC4(C)C3CCC21C (stereo not drawn) [compound 25, 17α-hydroxyprogesterone] | 10.5 | 115 |  |  | fold less potent than PROG (calcium influx) [1]: threefold
CC(=O)[C@H]1CC[C@H]2[C@@H]3C[C@@H]4O[C@@]45CC(=O)CC[C@]5(C)[C@H]3CC[C@]12C [compound 16, 5α,6α-epoxypregnan-3,20-dione] | 832 | 83 |  |  | 
CC(=O)[C@H]1CC[C@H]2[C@@H]3CCC4=CC(=O)CC[C@]4(C)[C@H]3[C@@H](O)C[C@]12C [compound 23, 11β-hydroxyprogesterone] | 18.6 | 90 |  |  | fold less potent than PROG (calcium influx) [1]: 5 fold
COCC(=O)O[C@]1(CCN(C)CCCc2nc3ccccc3[nH]2)CCc2cc(F)ccc2[C@@H]1C(C)C [mibefradil] |  |  |  |  | block of calcium influx for all modes of channel opening ([2]; blocker 30 µM): completely blocked influx; IC50 ([2]; pIC50, inhibition of PGE1-induced calcium influx, opener 10 nM PGE1 (EC80)): 8320 nM; IC50 ([2]; pIC50, inhibition of l-sirenin-induced calcium influx, opener 3 µM l-sirenin (EC80)): 8130 nM; calcium influx elicited by the blocker itself ([1]; ML218 up to 100 µM, mibefradil at higher concentrations): we did not observe a mibefradil-induced calcium influx; concentration that completely ablated total and progressive motility ([3]; CASA, human sperm): 30 µM; concentration that completely ablated HAM ([3]; HAM induced with 100 nM PROG or 100 nM PGE1, 4 hours, capacitating conditions): 10 µM
CC(=O)[C@H]1CC[C@H]2[C@@H]3C[C@@H](O)C4=CC(=O)CC[C@]4(C)[C@H]3CC[C@]12C [compound 21, 6β-hydroxyprogesterone] |  |  | 6.91 ± 0.10 | 116 | 
CC(=O)O[C@]1(C(C)=O)CC[C@H]2[C@@H]3CCC4=CC(=O)CCC4=C3[C@@H](c3ccc(N(C)C)cc3)C[C@@]21C [compound 34, ulipristal acetate] | > 10000 | 27 |  |  | 

SMILES | EC50 [1, 4] [nM] | Emax [1] [%] | pEC50, calcium influx, Steroid Alone ([1]; human sperm, mean ±SD) | Emax, %, Steroid Alone [1] [%] | also measured
CC(=O)[C@H]1CC[C@H]2[C@@H]3CC[C@H]4C[C@H](O)CC[C@]4(C)[C@H]3CC[C@]12C [compound 10, 3α,5α-pregnanolone] |  |  | 6.56 ± 0.21 | 85 | 
C[C@]12CCC(=O)C=C1[C@@H]1C[C@@H]1[C@H]1[C@@H]3[C@@H]4C[C@@H]4[C@@]4(CCC(=O)O4)[C@@]3(C)CC[C@@H]12 [compound 31, drospirenone] | 525 | 115 |  |  | 
CC(=O)[C@H]1CC[C@H]2[C@@H]3CCC4=CC(=O)C(C)(C)C[C@]4(C)[C@H]3CC[C@]12C [compound 18, 2,2-dimethylprogesterone] |  |  | 6.31 ± 0.16 | 99 | fold less potent than PROG (calcium influx) [1]: 135 fold
CC(=O)[C@H]1CC[C@H]2[C@@H]3CC[C@H]4CC(=O)CC[C@]4(C)[C@H]3CC[C@]12C [compound 14, 5α-dihydroprogesterone] |  |  | 6.99 ± 0.05 | 87 | fold less potent than PROG (calcium influx) [1]: ~30 fold
CC(=O)[C@H]1CC[C@H]2[C@@H]3C[C@@H](C)[C@@]4(O)CC(=O)CC[C@]4(C)[C@H]3CC[C@]12C [compound 22, 5α-hydroxy-6β-methylpregnan-3,20-dione] | 5010 | 95 |  |  | 
C[C@H]1C[C@]2(C)[C@@H](O)CC[C@H]2[C@@H]2CCC3=CC(=O)CC[C@@H]3[C@H]21 [compound 38, 11β-methyl-19-nortestosterone] |  |  | 6.37 ± 0.32 | 85 | 
CC(=O)[C@H]1CC[C@H]2[C@@H]3C[C@@H](C)C4=CC(=O)CC[C@]4(C)[C@H]3CC[C@]12C [compound 19, 6β-methylprogesterone] |  |  | 6.58 ± 0.12 | 90 | 
C[C@]12CC[C@H]3[C@@H](CCC4=CC(=O)CC[C@@]43C)[C@@H]1CC[C@@H]2O [compound 36, testosterone] |  | 114 |  |  | EC50 [1]: 219 nM
CC(=O)[C@H]1CC[C@H]2[C@@H]3C[C@H](C)C4=CC(=O)CC[C@]4(C)[C@H]3CC[C@]12C [compound 20, 6α-methylprogesterone] |  |  | 6.16 ± 0.14 | 96 | fold less potent than PROG (calcium influx) [1]: 190 fold
CC(=O)[C@H]1CC[C@H]2[C@@H]3CCC4=CC(=O)CC[C@]4(C)[C@H]3[C@H](O)C[C@]12C [compound 24, 11α-hydroxyprogesterone] |  |  | 6.90 ± 0.08 | 100 | fold less potent than PROG (calcium influx) [1]: 35 fold
CC(=O)O[C@]1(C(C)=O)CC[C@H]2[C@@H]3CCC4=CC(=O)CC[C@]4(C)[C@H]3CC[C@@]21C [compound 29, 17α-acetoxyprogesterone] |  |  |  | 31 | 
C[C@@H]1CC2=CC(=O)CC[C@@H]2[C@@H]2[C@@H]1[C@@H]1CC[C@H](O)[C@@]1(C)C[C@@H]2C [compound 40, 7α,11β-dimethylandrolone] |  |  | 6.06 ± 0.49 | 80 | 
CC(=O)[C@H]1CC[C@H]2[C@@H]3CC[C@H]4CC(=O)CC[C@]4(C)[C@H]3CC[C@]12C [compound 15, 5β-dihydroprogesterone] |  |  | 6.87 ± 0.17 | 95 | fold less potent than PROG (calcium influx) [1]: ~30 fold
C[C@H]1C[C@]2(C)[C@@H](O)CC[C@H]2[C@H]2[C@H]1[C@H]1CCC(=O)C=C1C[C@@H]2C [compound 41, 7β,11β-dimethylandrolone] |  |  | 5.41 ± 0.24 | 42 | 
C[C@]12CC[C@@H](O)C[C@H]1CC[C@@H]1[C@@H]2CC[C@]2(C)[C@@H](C(=O)CO)CC[C@@H]12 [compound 26, 3α,5β-THDOC] |  |  | 5.80 ± 0.26 | 100 | fold lower activity than the corresponding pregnanolones (10–11) [1]: threefold; fold less potent than PROG (calcium influx) [1]: ≥ 240 fold
C=C1C[C@H]2[C@@H]3CCC4=CC(=O)CC[C@@H]4[C@H]3CC[C@]2(C)[C@@]1(OC(C)=O)C(C)=O [compound 35, segesterone acetate] |  |  | <5 | 57 | 
CC(=O)[C@H]1CC[C@H]2[C@@H]3CC[C@@H]4C[C@H](O)CC[C@]4(C)[C@H]3CC[C@]12C [compound 11, 3α,5β-pregnanolone] |  |  | 6.26 ± 0.25 | 102 | 

Source: article PMC8969127 (Molecular Pharmacology, 2022)
